Data set [1] has as its target T1, RAC-gamma serine/threonine-protein kinase (Homo sapiens, UniProt Q9Y243). As to the kind of experiment: Inhibition of Akt3 by cell-based IPKA assay.
The target of data set [2] is T2, RAC-alpha serine/threonine-protein kinase (Homo sapiens, UniProt P31749). As to the kind of experiment: Inhibition of Akt1 by cell-based IPKA assay.
The nature of data set [3]: Inhibition of PKC. In outline:
(§1)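 In vitro enzyme inhibition assay following a previously reported protocol. Each IC50 is the average of at least three determinations.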

Data set [4] can be described thus: Inhibition of PKA. In outline: as §1
The target of data set [5] is T3, Serine/threonine-protein kinase Sgk1 (Homo sapiens, UniProt O00141).
T3 sequence (O00141 whole entry): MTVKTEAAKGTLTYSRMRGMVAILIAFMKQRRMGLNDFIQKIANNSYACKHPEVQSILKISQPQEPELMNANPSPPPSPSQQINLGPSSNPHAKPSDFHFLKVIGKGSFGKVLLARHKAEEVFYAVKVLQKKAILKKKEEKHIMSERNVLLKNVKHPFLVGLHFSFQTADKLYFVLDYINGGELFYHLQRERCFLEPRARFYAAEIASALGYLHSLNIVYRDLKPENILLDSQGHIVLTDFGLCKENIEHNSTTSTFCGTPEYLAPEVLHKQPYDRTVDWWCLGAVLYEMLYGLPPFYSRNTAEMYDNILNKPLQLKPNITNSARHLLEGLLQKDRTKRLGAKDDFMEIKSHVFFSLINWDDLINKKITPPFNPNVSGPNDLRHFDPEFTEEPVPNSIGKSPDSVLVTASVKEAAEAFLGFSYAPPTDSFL
The data set is described as follows: Inhibition of SGK. The method in brief: as §1

In data set [6] the target is T1, RAC-gamma serine/threonine-protein kinase. As to the kind of experiment: Inhibition of Akt3.
In data set [7] the target is T4, RAC-beta serine/threonine-protein kinase (Homo sapiens, UniProt P31751). As to the kind of experiment: Inhibition of Akt2 by cell-based IPKA assay.
T4 sequence (P31751 whole entry): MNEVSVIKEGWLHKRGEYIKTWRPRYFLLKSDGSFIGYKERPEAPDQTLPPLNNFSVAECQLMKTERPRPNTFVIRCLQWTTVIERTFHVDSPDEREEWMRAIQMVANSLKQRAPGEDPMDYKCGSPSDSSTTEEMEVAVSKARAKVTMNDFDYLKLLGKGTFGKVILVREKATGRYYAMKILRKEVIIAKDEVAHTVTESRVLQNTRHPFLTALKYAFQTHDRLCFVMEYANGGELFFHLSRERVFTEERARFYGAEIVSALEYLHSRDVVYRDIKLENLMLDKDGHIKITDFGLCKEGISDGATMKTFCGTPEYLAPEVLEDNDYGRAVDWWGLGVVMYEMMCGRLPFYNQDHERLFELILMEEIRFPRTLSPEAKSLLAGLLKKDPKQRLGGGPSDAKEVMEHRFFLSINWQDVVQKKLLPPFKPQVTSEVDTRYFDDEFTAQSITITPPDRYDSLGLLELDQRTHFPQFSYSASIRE
For data set [8], the target named is T4, RAC-beta serine/threonine-protein kinase. As to the kind of experiment: Inhibition of Akt2. The method in brief: as §1
The nature of data set [9]: Solubility at pH 7.4 in 98% saline. The format is physicochemical.
The target of data set [10] is T2, RAC-alpha serine/threonine-protein kinase. The data set is described as follows: Inhibition of Akt1. In outline: as §1

≈ marks a conversion by molar mass, not a printed value. A value given as a limit tells only on which side of the number the result lay.

T1 sequence (Q9Y243 whole entry): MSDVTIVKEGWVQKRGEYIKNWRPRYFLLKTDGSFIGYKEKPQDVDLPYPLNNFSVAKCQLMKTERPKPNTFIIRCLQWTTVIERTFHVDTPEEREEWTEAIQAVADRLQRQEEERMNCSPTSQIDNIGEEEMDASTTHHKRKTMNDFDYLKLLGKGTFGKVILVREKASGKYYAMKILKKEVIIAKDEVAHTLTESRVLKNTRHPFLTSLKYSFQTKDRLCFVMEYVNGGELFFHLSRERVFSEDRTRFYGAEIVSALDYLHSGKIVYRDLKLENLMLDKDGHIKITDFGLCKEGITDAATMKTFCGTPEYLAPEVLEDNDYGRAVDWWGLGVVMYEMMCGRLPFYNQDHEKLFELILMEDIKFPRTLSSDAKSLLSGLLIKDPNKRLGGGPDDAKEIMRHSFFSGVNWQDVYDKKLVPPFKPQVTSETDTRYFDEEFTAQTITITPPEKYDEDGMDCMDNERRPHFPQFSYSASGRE
T2 sequence (P31749 whole entry): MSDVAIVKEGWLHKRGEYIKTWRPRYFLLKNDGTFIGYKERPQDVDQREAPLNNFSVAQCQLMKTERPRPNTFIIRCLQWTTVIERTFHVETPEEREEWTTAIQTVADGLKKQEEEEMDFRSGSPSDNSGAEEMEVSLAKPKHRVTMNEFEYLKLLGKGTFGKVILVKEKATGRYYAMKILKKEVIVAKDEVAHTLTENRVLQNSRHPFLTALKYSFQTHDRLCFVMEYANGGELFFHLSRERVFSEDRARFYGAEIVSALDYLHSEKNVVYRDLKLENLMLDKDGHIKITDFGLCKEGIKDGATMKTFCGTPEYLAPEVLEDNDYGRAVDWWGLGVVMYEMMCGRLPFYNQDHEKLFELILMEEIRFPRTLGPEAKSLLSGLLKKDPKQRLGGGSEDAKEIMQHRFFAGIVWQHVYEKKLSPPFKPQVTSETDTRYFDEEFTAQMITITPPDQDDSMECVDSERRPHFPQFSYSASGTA

Consider `CCN(CC)CCNC(=O)c1ccc2nc(-c3ccccc3)c(-c3ccc(CN4CCC(n5c(=O)[nH]c6ccccc65)CC4)cc3)nc2c1`, for which the half-inhibitory concentration (IC50) in data set [1] was > 10000 nM; in data set [2], 253 nM; in data set [3], > 50000 nM; in [4] it was > 50000 nM; in data set [5], > 50000 nM; in [6], 7200 nM. Further, the half-maximal inhibitory concentration (IC50) in data set [7] was determined as 276 nM; in [8] it was 212 nM; in data set [10], 138 nM. The same compound came in with a solubility in [9] of 18 mg/mL (≈ 27.5 mM).
Take `CCN(CC)CCNC(=O)c1ccc2nc(-c3ccc(CN4CCC(n5c(=O)[nH]c6ccccc65)CC4)cc3)c(-c3ccccc3)nc2c1`: the IC50 in data set [1] is 8000 nM; in [2], 368 nM; in data set [3], > 50000 nM; in data set [4], > 50000 nM; in data set [5] it was > 50000 nM; in data set [6], 7400 nM. The results for the IC50 in data set [7], in data set [8] and in data set [10] were 617 nM, 359 nM and 458 nM, respectively. The concentration in solution in [9] (solubility) was 18 mg/mL (≈ 27.5 mM).
`O=c1[nH]c2ccccc2n1C1CCN(Cc2ccc(-c3nc4ccc(-c5nnn[nH]5)cc4nc3-c3ccccc3)cc2)CC1` returned a solubility in data set [9] of 18 mg/mL (≈ 31.1 mM).
`O=C(O)c1ccc2nc(-c3ccc(CN4CCC(n5c(=O)[nH]c6ccccc65)CC4)cc3)c(-c3ccccc3)nc2c1` had a solubility in data set [9] of 18 mg/mL (≈ 32.4 mM).
`O=C(O)c1ccc2nc(-c3ccccc3)c(-c3ccc(CN4CCC(n5c(=O)[nH]c6ccccc65)CC4)cc3)nc2c1` had a solubility in data set [9] of 18 mg/mL (≈ 32.4 mM).
In data set [9], `O=c1[nH]c2ccccc2n1C1CCN(Cc2ccc(-c3nc4cc(-c5nnn[nH]5)ccc4nc3-c3ccccc3)cc2)CC1` showed a solubility of 18 mg/mL (≈ 31.1 mM).

For the origin of these results see ChEMBL document CHEMBL1143241, “Development of potent, allosteric dual Akt1 and Akt2 inhibitors with improved physical properties and cell activity” (Bioorg Med Chem Lett, 2008).
